# DSG3 Ab inh: human desmoglein-3 autoantibody binding inhibition | 310,000 compounds, 0.48% hits | P32926 | AID 588358 | binding (percent of control), % at 10 µM | DSG3-coupled beads, scFv-anti-DSG3-GFP binding, flow cytometry; active compounds read low;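 active = binding more than 3 SD below its plate's average and above zero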;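 also: hits lower antibody fragment binding to DSG3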
# JMJD2C inh: inhibitors of human GASC-1 (JMJD2C) demethylase; AID 2099; GST-JMJD2C(1-420) H3K9me3 demethylation, DELFIA europium; 330,000 compounds, 0.069% hits; Q9H3R0; inhibition, % at 2.35 µM;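 active = more than half of a compound's replicate wells show inhibition beyond 50%, single wells judged on their own value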;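 also: signal counts dimethyl H3K9 product captured on neutravidin plate; 0% = median of DMSO wells and 100% = 0.3 times that DMSO median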
# Arrestin-AP2 inh: blocks beta-arrestin peptide binding to AP2 adaptin; FITC-arrestin peptide / GST-AP2 beads, flow cytometry; AP2 beta2 appendage carries R879A mutation; inhibition, % at 10 µM; 340,000 compounds, 0.31% hits;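 active = inhibition above a set limit, near 3 SD of compounds lacking own fluorescence, cut at about 54% in these data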;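 also: plate controls were DMSO wells for no effect and 5 µM unlabelled arrestin peptide for full effect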
#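 Material – GST-tagged AP2 beta2-adaptin appendage (R879A) on 4 µm glutathione beads · Probe or stimulus – fluorescein-tagged arrestin peptide at 50 nM final · Timing – 12 min plus 1 h, RT · Detection – bead flow cytometry, FITC channel · Read-out basis – inhibition as reduced fluorescein signal on beads, percent · Medium – PBS plus Tween 20 (0.05%) and BSA (0.1%)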
# HDAC3 inhib: human HDAC3 inhibition | inhibition, % at 8.3 µM | AID 2718 | recombinant HDAC3, fluorogenic peptide/trypsin coupled, fluorescence | O15379 | 320,000 compounds, 0.15% hits; in the data active = inhibition above about 26%, passing the limit was not always enough
# Target sequence (O15379 whole entry, looked up): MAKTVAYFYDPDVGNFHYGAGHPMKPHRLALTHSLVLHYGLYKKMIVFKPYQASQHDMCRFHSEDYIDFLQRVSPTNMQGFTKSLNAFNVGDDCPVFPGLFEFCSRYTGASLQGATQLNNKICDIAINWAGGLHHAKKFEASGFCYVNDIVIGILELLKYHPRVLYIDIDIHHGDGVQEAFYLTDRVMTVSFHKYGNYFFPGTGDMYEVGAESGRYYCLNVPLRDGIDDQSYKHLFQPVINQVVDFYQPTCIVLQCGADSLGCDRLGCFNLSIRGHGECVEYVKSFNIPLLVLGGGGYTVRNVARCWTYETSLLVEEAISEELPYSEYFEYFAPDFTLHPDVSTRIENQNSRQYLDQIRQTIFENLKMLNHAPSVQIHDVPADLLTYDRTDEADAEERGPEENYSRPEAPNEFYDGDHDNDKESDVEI
# T cell HTS: T cell immune modulators affecting CD8 T cell-vesicle binding. response (vesicle binding), % at 7 µM. AID 2052. 2C CD8+ T cell-vesicle binding, flow cytometry; active compounds read low. 330,000 compounds, 0.068% hits;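 active = response, share of CD8 T cells binding vesicles, and their 90th percentile fluorescence all below set limits, cut at about 80% in these data, passing the limit was not always enough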;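 also: values below 100% mean blocked vesicle binding to the CD8+ T cells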
#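 material = purified 2C TCR transgenic mouse naive CD8+ T cells | controls = Unloaded micro-vesicles (low), QL9 vesicles with 0.7% DMSO (high) | detection = cytometric PE anti-B7-1 and Alexa647 anti-CD8 signals after 1% paraformaldehyde fixation | incubation = binding step 1.5 h, 37 °C, antibody labelling 20 min, ice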
# LANA-H2A inh: blocks KSHV LANA binding to histone H2A/H2B; inhibition, % (concentration not given with the values); Q9QR71; cell-free LANA-H2A/H2B peptide, fluorescence polarization; AID 2629; 320,000 compounds, 0.6% hits; in the data active = inhibition mostly above about 10%, no sharp cut-off; inactive = mostly below about 6.7%
# Arr AP2 CP1: blocks beta-arrestin peptide binding to human AP2. shares compounds with Arrestin-AP2 inh. GST-AP2 beads, FITC arrestin peptide binding, flow cytometry; GST-fused beta2-adaptin appendage, R879A mutant. inhibition, % at 10 µM. 1,300 compounds, 2% hits. AID 504908;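 active = inhibition above a set limit, roughly 3 SD of non-fluorescent compound noise, cut at about 38% in these data; inactive = inhibition at or below that limit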;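 also: loss of bead fluorescence from 50 nM FITC arrestin peptide bound to appendage; 0% = negative control wells and 100% = excess unlabelled arrestin peptide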
# GST GSH counter: disrupts GST binding to glutathione beads, arrestin-AP2 artifact. GST-fluorescein binding to GSH beads, fluorescence, counter-screen. inhibition, % at 10 µM. 1,300 compounds, 2% hits. shares compounds with Arrestin-AP2 inh. AID 588338;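 active = inhibition above 50%, about 3 SD of the inhibition seen with non-fluorescent compounds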;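 also: fluorescein maleimide labelled GST captured on 4 micron glutathione beads; higher means more loss of bead fluorescence from quenching or blocked binding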
# An asterisk follows results filed as active; i = inactive; nt = no result shown. Hits are enriched below; roughly 1.6% of the tested compounds scored in any of these assays.
SMILES,DSG3 Ab inh,JMJD2C inh,Arrestin-AP2 inh,HDAC3 inhib,T cell HTS,LANA-H2A inh,Arr AP2 CP1,GST GSH counter
CC1CCN(C(=O)CCNS(=O)(=O)c2ccc3c(c2)c(=O)n(C)c(=O)n3C)CC1,nt,-5,4,1,398,1,nt,nt
Cc1noc(C)c1C(=O)OCC(=O)c1c(N)n(CC(C)C)c(=O)n(C)c1=O,99,-1,-4,-1,250,-3,1,-8
CCn1nc(NS(=O)(=O)c2ccccc2)c2cc3cc(C)ccc3nc21,nt,6,62*,-2,274,-3,3,2
O=C(Cc1ccc(F)cc1)N1CCC2(CC1)NCCc1[nH]cnc12,108,5,56*,-2,410,1,3,-4
O=S(=O)(Nc1ccccc1F)c1cccc(NC(=S)NCCN2CCOCC2)c1,nt,37,5,4,236,-7,nt,nt
Cc1ccc2cc(CN(CCCN3CCOCC3)C(=O)NC3CCCCC3)c(=O)[nH]c2c1C,103,12,-4,-1,229,3,1,-10
CCN1CCN(c2ccc(S(=O)(=O)N3CCOCC3)cc2N)CC1,97,2,6,0,268,1,nt,nt
Cc1cc(NC(=O)c2c(F)cccc2F)n(-c2nc3ccccc3[nH]2)n1,98,1,13,1,465,0,11,-4
CCN1CCCC1CN(Cc1cc2c(C)cc(C)cc2[nH]c1=O)C(=O)NC1CCCCC1 (stereo not drawn),125,1,14,1,458,2,-6,-4
COc1cc(NC(=O)C2CCN(S(=O)(=O)c3ccc4[nH]c(=O)oc4c3)CC2)cc(OC)c1,112,6,31,4,865,3,nt,nt
COc1ccc(CN(C)CC(=O)Nc2cc3oc4ccccc4c3cc2OC)c(OC)c1,143,18,6,13,293,-4,-3,2
COc1ccc(F)cc1CN1CCN(C(=O)CCC(=O)Nc2nnc(CC(C)C)s2)CC1,86,1,54*,19,285,-4,8,-5
Cc1cc(NC(=O)c2c(F)cccc2Cl)n(-c2nc3ccccc3[nH]2)n1,99,11,99*,-2,120,-2,6,-6
CCOc1ccc(C(=O)NC(=S)Nc2ncccc2C)cc1[N+](=O)[O-],95,7,58*,4,300,-1,-11,-10
O=C(CC(=O)c1ccccc1)Nc1ccc(Cl)cc1,95,0,8,0,213,-4,3,7
O=C(C1CCCN1S(=O)(=O)c1ccc(Cl)cc1)N1CCCCC1 (stereo not drawn),115,6,-5,-5,344,-1,nt,nt
Cc1ccc(O)c(C(=O)c2cnn(C(=O)c3cccc(S(=O)(=O)N(C)C)c3)c2)c1,98,nt,-9,nt,nt,nt,nt,nt
CCN(CC)C(=O)C1CCCN(C(=O)c2oc3ccc(C)cc3c2C)C1 (stereo not drawn),102,2,-3,-3,208,-1,nt,nt
Cc1ccc(C(=O)COC(=O)CCN2C(=O)C3C4C=CC(C5CC45)C3C2=O)cc1 (stereo not drawn),nt,5,57*,-3,954,-2,2,-1
COc1cccc(C(=S)N2CCCC2)c1OC,90,0,28,20,454,1,nt,nt
Oc1ccc(C[C@@H]2CNCCN2CCc2cc(C(F)(F)F)cc(C(F)(F)F)c2)cc1,106,-5,10,5,421,3,nt,nt
Cc1cc(C)cc(NC(=O)COC(=O)CC2CCCC2)c1,101,-6,9,4,454,i,nt,nt
Cc1ccc(C2=C(c3ccc([N+](=O)[O-])cc3)C(=O)OC2)cc1C,97,-33,54*,3,293,2,-5,0
O=C(CNC(=O)c1ccc2c(c1)OCO2)N/N=C/c1cc(Br)ccc1O,104,-4,1,0,207,-8,nt,nt
COC(=O)c1nc2ccc(N3CCOCC3)cc2c(C)c1C(=O)OC,nt,nt,57*,-26,329,0,-1,5
SMILES,DSG3 Ab inh,JMJD2C inh,Arrestin-AP2 inh,HDAC3 inhib,T cell HTS,LANA-H2A inh,Arr AP2 CP1,GST GSH counter
Cc1c(NS(=O)(=O)c2cccc(C(=O)NCc3ccco3)c2)c(=O)n(-c2ccccc2)n1C,92,nt,95*,nt,nt,nt,6,-9
CC(=O)Nc1ccc(NC(=O)CSc2nnc(C)n2-c2ccccc2)cc1,108,-8,60*,0,203,-4,-1,-3
O=C(Nc1ccc(NC(=S)NC(=O)c2ccccc2Cl)cc1)c1cccc(Cl)c1,99,-2,59*,-3,482,-1,9,0
COCCN(C(=O)COC(=O)/C(=C/c1ccccc1)NC(C)=O)c1c(N)n(Cc2ccccc2)c(=O)[nH]c1=O,101,-4,59*,2,299,1,10,-1
CCOc1cc(NC(=S)NCCCN2CCOCC2)c(OCC)cc1NC(=O)c1ccc(C)cc1,99,-4,58*,6,347,-2,-2,-7
CC(=O)c1ccc(NC(=O)CSc2nnc(NC(=O)c3ccco3)s2)cc1,111,-1,-6,4,803,-1,nt,nt
O=C(NCCC(=O)N1CCN(Cc2c(F)cccc2Cl)CC1)c1ccc(Cl)cc1,96,6,-5,-1,759,1,nt,nt
CCOC(=O)C1=CCC2c3c(c4ccccc4n3C)C(=O)C1N2C(=O)OC(C)(C)C (stereo not drawn),102,-1,10,10,599,-1,nt,nt
CCOc1ccc(S(=O)(=O)Nc2ccc(C(=O)NCC3CCCO3)cc2)cc1 (stereo not drawn),101,0,56*,-12,385,-5,21,-9
Cc1cc(C)c(NC(=O)C2=COCCO2)c(C)c1,106,7,-7,2,i,7,nt,nt
O=C(Cn1cc(C(F)(F)F)ccc1=O)Nc1cc(S(=O)(=O)N2CCOCC2)ccc1Cl,105,-13,4,-8,426,-2,nt,nt
CN(C(=O)COC(=O)CSc1ccc([N+](=O)[O-])cc1)c1ccccc1,101,5,5,5,428,-4,nt,nt
CN1OC[C@@H]2CN(Cc3cc(Cl)cc(Cl)c3)[C@H](c3cccc(Br)c3)C[C@@H]21,96,nt,3,nt,nt,nt,nt,nt
CC1CCCC(NC(=O)COC(=O)[C@@H](NC(=O)c2ccccc2Cl)C(C)C)C1C (stereo partly drawn),nt,-14,6,1,225,0,nt,nt
Cc1ccc(/C=C/S(=O)(=O)NCc2ccc(F)cc2)cc1,151,26,32,3,202,-1,nt,nt
CCOc1ccc(Nc2ncnc3c2cnn3Cc2ccccc2)cc1,99,-6,18,3,246,2,nt,nt
